# M1 PAM – human M1 muscarinic receptor positive allosteric modulators, primary screen, CHO-K1 cells, Fluo-8 calcium fluorescence, 1536-well | Muscarinic acetylcholine receptor M1 (Homo sapiens), P11229 | AID 588819, 2011 | activation, % at 3 µM | CHO-K1 hM1, ACh EC20; 0% = ACh EC20, 100% = maximal ACh | hit rate 0.088% among 360,000; in the data active means activation above about 19%, passing the limit was not always enough
# M1 ag – human M1 muscarinic receptor agonists, primary screen, Fluo-8 calcium fluorescence, CHO-K1 cells, HTS | Muscarinic acetylcholine receptor M1 (Homo sapiens), P11229 | CHO-K1 hM1, agonist mode; 0% DMSO, 100% acetylcholine EC100 | activation, % at 3 µM | hit rate 0.33% among 360,000 | AID 588814, 2011;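 active means activation above the run's mean compound activation plus 3 SD, cut at about 16% in these data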;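 further: peak over basal fluorescence ratio within a 140 s kinetic read after compound addition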
# TAAR1 antag – human TAAR1 antagonists, primary screen, Fluo-8 calcium fluorescence, CHO RD-HGA16 cells | AID 624466, 2012 | hit rate 1.5% among 360,000 | antagonist | Trace amine-associated receptor 1 (Homo sapiens), Q96RJ0 | inhibition, % at 3 µM;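 active means inhibition above a per-plate cutoff, the mean inhibition of test compounds on that plate plus 3 SD, cut at about 49% in these data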;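 further: 0% = DMSO plus EC80 beta-PEA response and 100% = DMSO alone without agonist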
# Target sequence (Q96RJ0 whole entry, looked up): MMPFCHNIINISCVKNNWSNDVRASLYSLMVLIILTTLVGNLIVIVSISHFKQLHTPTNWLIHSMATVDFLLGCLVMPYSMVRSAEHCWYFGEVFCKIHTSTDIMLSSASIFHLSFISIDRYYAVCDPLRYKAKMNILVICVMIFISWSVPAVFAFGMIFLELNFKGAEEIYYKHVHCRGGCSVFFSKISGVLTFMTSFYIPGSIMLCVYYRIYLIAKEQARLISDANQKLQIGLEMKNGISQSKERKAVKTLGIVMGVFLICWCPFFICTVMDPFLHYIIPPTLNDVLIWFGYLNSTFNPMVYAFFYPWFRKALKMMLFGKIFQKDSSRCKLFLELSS
#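 Material: CHO RD-HGA16 cells bearing hTAAR1; compound dosing: one-point dosing, 3 µM nominal final; schedule: dye loading 75 min at 37 °C, then 30 min room temperature; measured by: calcium fluorescence with Fluo-8; control set: vehicle and agonist controls; replication: n of 1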
# TAAR1 ag – human TAAR1 agonists, primary screen, Fluo-8 calcium fluorescence, CHO RD-HGA16 cells. Trace amine-associated receptor 1 (Homo sapiens), Q96RJ0. vehicle wells 0%, saturating PEA agonist 100%. activation, % at 3 µM. hit rate 0.99% among 360,000. AID 624467, 2012;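 active means activation above the mean activation of all test compounds in the run plus 3 SD, cut at about 38% in these data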
#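 System: CHO-derived RD-HGA16 cells with stable Gα16 and human TAAR1. Times: 17-24 h plating, Fluo-8 75 min 37 °C, 30 min RT. Measured by: calcium-sensitive Fluo-8 signal, excitation 470-495, emission 515-575 nm. Read-out basis: % activation relative to PEA EC100 response. Control set: DMSO and PEA EC100. Repeats: no replicates (n 1).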
# M1 antag – human M1 muscarinic receptor antagonists, primary screen, CHO-K1 cells, Fluo-8 calcium fluorescence, 1536-well. Muscarinic acetylcholine receptor M1 (Homo sapiens), P11229. CHO-K1 hM1, ACh EC80 antagonist. inhibition, % at 3 µM. hit rate 1.3% among 360,000;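 active means percent inhibition above its own plate's cutoff, namely the mean of that plate's compound wells plus 3 SD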;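 further: peak over basal fluorescence ratio during 140 s after agonist addition; 0% = ACh EC80 plus DMSO and 100% = DMSO alone without agonist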
# TAAR1 ag conf – human TAAR1 agonists, retest of hits, confirmation, Fluo-8 calcium fluorescence, CHO RD-HGA16 cells. shares compounds with TAAR1 ag. scaled: DMSO 0%, maximal phenethylamine 100%. activation, % at 3 µM. hit rate 82% among 2,400. AID 651783, 2012;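 active means activation above a cutoff set at the run's mean compound activation plus 3 SD, cut at about 39% in these data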
# Ga16 ag counter – nonselective calcium mobilization agonists, CHO-Ga16 cells, counter-screen for hTAAR1 agonist project, cell-based, fluorescence, CHO-Ga16 parental line; shares compounds with TAAR1 ag; Fluo-8 calcium fluorescence; normalized to maximal ATP response, DMSO zero; activation, % at 3 µM; hit rate 50% among 2,400;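 active means activation above the run cutoff, the mean activation over all tested wells plus 3 SD, cut at about 12% in these data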;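 further: 0% = DMSO wells and 100% = maximal ATP response on the peak over basal ratio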
# TAAR1 desensitize – TAAR1 desensitization by agonist hits, confirmation, counter-screen for TAAR1 agonist project, cell-based, fluorescence, tachyphylaxis | shares compounds with TAAR1 ag | CHO RD-HGA16 hTAAR1, Fluo-8 calcium, beta-PEA response inhibition | inhibition, % at 3 µM | hit rate 46% among 2,400 | AID 651951, 2012;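 active means inhibition above the run cutoff, the mean inhibition of all test compounds plus 3 SD, cut at about 49% in these data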;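 further: beta-PEA stimulus applied at its EC80; loss of beta-PEA calcium signal after compound pretreatment read as receptor desensitization; 0% = DMSO with beta-PEA at EC80 and 100% = DMSO alone without agonist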
# Ga16 nonsel ant – inhibition of ATP-evoked calcium response in CHO-Ga16 cells, counter-screen for TAAR1 agonist project, cell-based, fluorescence | inhibition, % at 3 µM | hit rate 39% among 2,400 | AID 651952, 2012 | shares compounds with TAAR1 ag | CHO-Ga16 ATP-induced calcium, Fluo-8 fluorescence;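 active means inhibition above the plate's mean compound inhibition plus 3 SD, computed per plate, cut at about 22% in these data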;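 further: 0% = EC80 ATP with DMSO and 100% = DMSO wells without ATP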
# An asterisk follows results filed as active; · = no result given. Rows were chosen to be rich in hits. Some 3.4% of all compounds tested hit in one or more screens of this group.
SMILES,M1 PAM,M1 ag,TAAR1 antag,TAAR1 ag,M1 antag,TAAR1 ag conf,Ga16 ag counter,TAAR1 desensitize,Ga16 nonsel ant
CCN1/C(=C/C(C)=O)Sc2ccc(OC)cc21,6,-3,-14,2,-1,·,·,·,·
COc1ccc(NC(=O)Nc2nccs2)cc1,5,2,12,21,6,·,·,·,·
COc1ccc(S(=O)(=O)N2CCCC(c3cc(C(=O)NCc4cccnc4)no3)C2)cc1 (stereo unspecified),13,1,-1,1,-4,·,·,·,·
O=C(Cc1ccccc1)NC(NCCc1ccccc1)C(Cl)(Cl)Cl (stereo unspecified),0,-4,9,44*,2,50*,2,15,8
COc1ccc(S(=O)(=O)N2CCCc3nc(-c4ccc(Br)cc4)ccc32)cc1,·,·,-11,1,·,·,·,·,·
COc1ccc(/C(N)=N/OC(=O)CCc2ccccc2)cc1OC,3,-6,-7,4,2,·,·,·,·
O=C(COC(=O)C1CCC1)Nc1ccc(Cl)cn1,2,1,-15,1,-11,·,·,·,·
COC(=O)c1c(-n2c(C)cc(C=O)c2C)sc2c1CCCC2,-7,-11,72*,41*,4,-4,1,0,3
N#Cc1c(-c2ccccc2Cl)cc(C2CC2)nc1N,8,42*,0,92*,-3,100*,60*,38,16
Cc1cc(C)c2c(CN3CCN(c4ccccc4F)CC3)cc(=O)oc2c1,0,-5,-3,-2,-3,·,·,·,·
Cc1cc(Nc2ccc(Cl)cc2)nc(N)n1,3,-7,16,53*,-4,61*,1,37,6
O=C(Nc1ccccc1)Nc1nncs1,3,-2,·,·,2,·,3,·,7
Cc1cccc2nc(-c3ccccc3)c(-c3ccc(CN4CCC(c5nc6ccccc6[nH]5)CC4)cc3)nc12,·,·,15,10,·,·,·,·,·
O=S(=O)(Cc1ccccc1)Nc1ccccc1,4,-3,-2,0,-8,·,·,·,·
COc1cccc(C(O)c2nc(-c3cccc(C(F)(F)F)c3)cs2)c1 (stereo unspecified),0,-4,7,1,1,·,·,·,·
O=C(Nc1cccc2ccccc12)N1CCc2ccccc2C1,4,1,74*,77*,-1,78*,2,65*,8
COc1ccc(OCC(=O)NNC(=S)NC(=O)C2CCCCC2)cc1,5,11,28,65*,-10,78*,51*,38,36*
CCC1(c2ccc(F)cc2)NC(=O)N(CC(=O)Nc2ccccc2Cl)C1=O (stereo unspecified),3,36*,17,80*,-8,72*,36*,33,19
Cc1[nH]nc2c1C(c1ccccc1)N(c1ccccc1)C2=O (stereo unspecified),·,·,-12,0,·,·,·,·,·
CS(=O)(=O)N(CC(=O)N1CCc2ccccc2C1)c1cccc([N+](=O)[O-])c1,3,-3,-2,60*,-13,54*,2,13,11
O=C(Cc1nnc(NC(=O)Nc2ccccc2)s1)NCc1ccccc1,2,-3,39,60*,-1,80*,2,64*,10
Cn1c(Cc2cccs2)nnc1SCC(=O)N1CCCc2ccccc21,1,-5,1,2,-5,·,·,·,·
O=C(NCCc1cccs1)c1ccc(CS(=O)Cc2cccc(Cl)c2)o1 (stereo unspecified),-7,-5,22,63*,-3,57*,1,39,5
CCCCC(=O)Nc1cc([N+](=O)[O-])ccc1Cl,8,-8,-15,2,-13,·,·,·,·
CS(=O)(=O)N(Cc1ccccc1)c1ccc(C(=O)N2CCc3ccccc3C2)cc1,5,0,91*,93*,-7,101*,8,97*,25*
SMILES,M1 PAM,M1 ag,TAAR1 antag,TAAR1 ag,M1 antag,TAAR1 ag conf,Ga16 ag counter,TAAR1 desensitize,Ga16 nonsel ant
COc1ccccc1NC(=O)C(=O)NCC(c1ccco1)N1CCc2ccccc2C1 (stereo unspecified),-6,-6,25,83*,6,64*,1,8,4
COc1ccc(OCC(=O)Nc2cccc(-c3nc4ccccc4[nH]3)c2)cc1,-18,-3,48,16,20,·,·,·,·
NC(Cc1ccc(C(F)(F)F)cc1)c1csc(Nc2nccc(C(F)(F)F)n2)n1 (stereo unspecified),1,8,41,61*,7,43*,20*,40,23*
O=C(Nc1ccc2ncccc2c1)c1ccccc1,4,-2,4,0,-10,·,·,·,·
S=C(Nc1ccc(Cl)c(Cl)c1)NC1CCN(Cc2ccccc2)CC1,11,17*,74*,112*,6,98*,57*,89*,67*
CCc1ccc(OCC(=O)NNC(=S)NC(=O)C2CCCCC2)c(Br)c1,11,9,43,80*,-11,78*,47*,62*,45*
FC(F)C(F)(F)c1cc(-c2ccc(Cl)cc2)n[nH]1,-7,16,49,63*,12,57*,22*,48,26*
O=C(c1cccc(C(F)(F)F)c1)C1CCCN(Cc2cccn2-c2ncccn2)C1 (stereo unspecified),-28,-11,-7,4,13,·,·,·,·
CCc1ccc(OCCNC(=O)c2cc(SC)ccc2Cl)cc1,5,-6,5,2,-5,·,·,·,·
COC(=O)C1=C(C)N(Cc2ccccc2C(F)(F)F)C(=NCc2ccc(OC)cc2)NC1c1ccccc1 (stereo unspecified),·,·,13,15,·,·,·,·,·

# Screens (PubChem)
